# Reference: PubChem BioAssay
# Values without a mark were called inactive. The list shows a part of the results. Active and inactive are the calls of the source.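 The calls were made as follows, unless noted: active = primary screen active, with duplicate mean exceeding buffer control mean plus 3 SD of buffer wells (cut at about 28% in these data); inactive = the rest.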
# Experiments:
# [1] = thallium flux activation in parental CHO cells, counter-screen for KCNQ1 potentiator project (AID 493006;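 active = duplicate-averaged activation above buffer control mean plus 5 SD of those controls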); conditions: parental CHO-K1 cells, FluxOR thallium flux, at 10 µM; active compounds read high
# Summary of the method: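 Material: untransfected host CHO-K1 cells with FluxOR thallium dye. Timing: overnight 37 °C plating, 90 min RT dye, 20 min compound. Detection: kinetic FluxOR fluorescence, 10 s baseline, 110 s after stimulus. Read-out basis: max-minus-min fluorescence over baseline, percent of buffer-to-R-L3 span. Replicates: duplicate wells per compound, percent values averaged.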
# [2] = target: Potassium voltage-gated channel subfamily KQT member 1 (Homo sapiens) (UniProt P51787); assay: KCNQ1 potassium channel potentiators, confirmation, FluxOR thallium flux, CHO cells, duplicates (AID 493007;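 active = potentiation averaged over duplicate wells exceeding buffer-only control mean by more than 3 SD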;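 also: cells depolarized by a potassium plus thallium sulfate stimulus after compound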); conditions: KCNQ1 cell line, FluxOR thallium flux fluorescence, at 10 µM; active compounds read high, % of reference activator effect, buffer zero
# Sequence of Potassium voltage-gated channel subfamily KQT member 1 (Homo sapiens) (P51787 whole entry, looked up): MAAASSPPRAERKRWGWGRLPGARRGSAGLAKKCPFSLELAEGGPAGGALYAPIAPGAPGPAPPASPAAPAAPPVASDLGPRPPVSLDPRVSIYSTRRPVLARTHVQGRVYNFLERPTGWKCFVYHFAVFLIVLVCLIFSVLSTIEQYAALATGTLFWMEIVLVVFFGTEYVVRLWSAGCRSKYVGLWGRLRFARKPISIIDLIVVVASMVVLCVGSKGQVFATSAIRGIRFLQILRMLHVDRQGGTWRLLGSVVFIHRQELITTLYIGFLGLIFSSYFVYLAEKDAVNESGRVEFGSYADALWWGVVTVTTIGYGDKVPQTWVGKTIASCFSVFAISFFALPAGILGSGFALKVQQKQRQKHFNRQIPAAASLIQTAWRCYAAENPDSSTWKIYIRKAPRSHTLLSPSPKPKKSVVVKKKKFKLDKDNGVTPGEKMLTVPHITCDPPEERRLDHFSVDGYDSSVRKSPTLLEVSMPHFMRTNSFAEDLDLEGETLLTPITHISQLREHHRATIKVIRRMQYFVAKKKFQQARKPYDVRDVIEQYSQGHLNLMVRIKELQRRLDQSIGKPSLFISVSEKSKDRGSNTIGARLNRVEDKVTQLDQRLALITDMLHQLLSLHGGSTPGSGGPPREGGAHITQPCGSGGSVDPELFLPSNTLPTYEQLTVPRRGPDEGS
# Summary of the method: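 Test system – KCNQ1-expressing CHO cell line · Incubation – FluxOR dye loading 90 min, compound exposure 20 min, room temperature · Detection – FluxOR Tl+ flux fluorescence, 10 s baseline plus 110 s recording · Controls – buffer-only wells as 0% and R-L3 activator as 100%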
# [3] = target: Potassium voltage-gated channel subfamily KQT member 1 (Homo sapiens) (UniProt P51787); assay: KCNQ1 channel current potentiators, confirmation, orthogonal assay for KCNQ1 potentiator project, IonWorks patch clamp, KCNQ1-CHO cells (AID 493184;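 active = current rise at least 3 SD above the untreated control mean in each of two repeat wells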); conditions: automated patch clamp current, at 10 µM; active compounds read high
# Summary of the method: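 Read-out: Percent current increase versus pre-compound level | Assay system: CHO cells carrying KCNQ1 | Measured by: Automated perforated-patch electrophysiology | Medium: External bath solution at pH 7.4 | Dosing: One dose, 10 µM final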
# [4] = target: Potassium voltage-gated channel subfamily KQT member 1 (Homo sapiens) (UniProt P51787); assay: KCNQ1 potassium channel inhibitors, confirmation, cell-based, Tl flux, duplicate (AID 588353); conditions: KCNQ1 cell line, FluxOR thallium flux fluorescence, at 10 µM, active compounds read high;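 also: 0% = buffer control ratio and 100% = XE991 inhibitor control ratio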
# Summary of the method: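 Material: stable KCNQ1-expressing CHO cell line. Incubation: compound exposure 20 min at room temperature. Replication: duplicates, mean used. Control set: buffer and XE991. Evaluation: percent inhibition relative to buffer and XE991. Reagent: Tl2SO4 plus K2SO4 stimulus, each 12.5 mM in 5x stock. Measured by: thallium-sensitive FluxOR dye fluorescence.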
# [5] = thallium flux effects in parental CHO cells, counter-screen for KCNQ1 inhibitor project, cell-based, Tl flux (AID 588366;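 active = mean of duplicate thallium-flux fluorescence ratios in parental host cells more than 5 SD below the buffer control mean, cut at about 0.38 in these data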;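 also: ratio is peak minus minimum fluorescence divided by baseline fluorescence; actives read low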); conditions: parental CHO-K1, FluxOR thallium flux fluorescence ratio; at 10 µM; active compounds read low; zero means no signal rise above baseline
# Summary of the method: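 material = parental CHO-K1 cells lacking KCNQ1 channel expression | schedule = FluxOR dye loading 90 min, compound exposure 20 min, room temperature | technique = kinetic Tl+ flux fluorescence with FluxOR dye | controls = assay buffer-only wells as negative controls | replicates = each compound tested in duplicate wells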
# [6] = target: Potassium voltage-gated channel subfamily KQT member 2 (Rattus norvegicus) (UniProt O88943); assay: KCNQ2 channel inhibition, selectivity assay for KCNQ1 inhibitor project, cell-based (AID 651746;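 active = mean percent inhibition of the KCNQ2 thallium signal more than 5 SD above the buffer-only control wells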;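 as to inhibition: 0% = buffer control wells and 100% = XE-991 inhibitor control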); conditions: KCNQ2 cells, FluxOR thallium flux fluorescence, at 10 µM; active compounds read high
# Sequence of Potassium voltage-gated channel subfamily KQT member 2 (Rattus norvegicus) (O88943 whole entry, looked up): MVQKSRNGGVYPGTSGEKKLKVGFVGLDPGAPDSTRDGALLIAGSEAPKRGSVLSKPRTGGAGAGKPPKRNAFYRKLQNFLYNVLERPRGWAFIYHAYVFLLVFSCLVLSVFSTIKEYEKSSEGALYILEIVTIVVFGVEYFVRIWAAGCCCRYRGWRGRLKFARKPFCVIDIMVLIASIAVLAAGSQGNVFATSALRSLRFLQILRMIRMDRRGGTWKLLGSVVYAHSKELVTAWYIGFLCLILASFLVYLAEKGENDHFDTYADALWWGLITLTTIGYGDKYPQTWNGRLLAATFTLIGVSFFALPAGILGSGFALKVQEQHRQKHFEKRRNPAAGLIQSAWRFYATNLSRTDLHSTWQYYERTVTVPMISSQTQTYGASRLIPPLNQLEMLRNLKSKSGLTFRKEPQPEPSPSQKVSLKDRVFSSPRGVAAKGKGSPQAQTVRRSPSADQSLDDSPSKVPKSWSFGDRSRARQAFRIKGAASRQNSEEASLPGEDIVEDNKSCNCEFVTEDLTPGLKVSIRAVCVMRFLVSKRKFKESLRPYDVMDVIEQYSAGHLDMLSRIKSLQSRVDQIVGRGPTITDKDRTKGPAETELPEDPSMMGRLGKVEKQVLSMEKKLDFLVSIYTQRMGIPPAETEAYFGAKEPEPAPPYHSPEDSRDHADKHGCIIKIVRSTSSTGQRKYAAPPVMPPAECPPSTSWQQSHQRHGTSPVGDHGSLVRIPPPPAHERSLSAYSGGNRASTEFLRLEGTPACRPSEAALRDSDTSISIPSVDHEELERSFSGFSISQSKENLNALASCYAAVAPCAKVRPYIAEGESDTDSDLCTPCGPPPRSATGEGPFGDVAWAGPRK
# [7] = target: Potassium voltage-gated channel subfamily KQT member 1 (Homo sapiens) (UniProt P51787); assay: KCNQ1 channel inhibitors, confirmation, orthogonal assay, cell-based, automated electrophysiology (AID 624120;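 active = KCNQ1 current drop exceeding 3 SD of negative control wells, seen in both duplicate runs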); conditions: KCNQ1-CHO cells, automated patch clamp current; at 10 µM
# Summary of the method: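 System: KCNQ1-expressing CHO cells; Medium: external buffer at pH 7.4; Probe or stimulus: 2,000 ms voltage steps to +40 mV from -80 mV; Compound: 10 µM final, single dose; Technique: automated perforated-patch voltage clamp using amphotericin B; Measure: percent change in steady-state +40 mV current, post- versus pre-compound; Benchmarks: negative controls; Replication: duplicates.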
# [8] = target: Potassium voltage-gated channel subfamily E member 1 (Homo sapiens) + Potassium voltage-gated channel subfamily KQT member 1 (Homo sapiens) (UniProt P15382+P51787); assay: KCNQ1/KCNE1 channel inhibition, selectivity assay for KCNQ1 inhibitor project, CHO-K1 cells, thallium flux, FluxOR (AID 652147;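 active = mean percent inhibition of duplicate wells above the buffer-only control mean plus 3 SD of those controls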;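 as to inhibition: 0% = buffer only wells and 100% = XE-991 inhibitor control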); conditions: FluxOR thallium flux fluorescence, at 10 µM; active compounds read high
# Sequence of Potassium voltage-gated channel subfamily E member 1 (Homo sapiens) + Potassium voltage-gated channel subfamily KQT member 1 (Homo sapiens) (P51787 whole entry, looked up): as the sequence (P51787 whole entry, looked up) above
# Summary of the method: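 Assay system: KCNQ1/KCNE1 cells | Timing: FluxOR dye loading 90 min, compound exposure 20 min, both room temperature | Detection: Kinetic FluxOR thallium-sensitive fluorescence, 1 Hz sampling, 150 s post-stimulus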
structure (smiles),measurement,setting,value
N#C/C(=C/c1cn(-c2ccccc2)nc1-c1cccc(OCc2ccc(F)cc2)c1)C(=O)NCCCn1ccnc1,outcome,[1],inactive
same,outcome,[2],inactive
same,outcome,[3],inactive
COC(=O)c1cc(-c2cc(OC)ccc2OC)nc2c1c(=O)n(C)c(=O)n2Cc1ccccc1,outcome,[1],inactive
same,outcome,[2],inactive
same,outcome,[3],inactive
COc1cccc(NC(=O)CSCc2cc(=O)n3ccsc3n2)c1,outcome,[1],inactive
same,outcome,[2],inactive
same,outcome,[3],inactive
CC(C)(CCl)C(=O)Nc1ccc(Sc2ccc(F)cc2)cc1,inhibition,[4],166% (active)
same,fluorescence ratio (Tl flux),[5],0.393
same,inhibition,[6],111% (active)
Cc1cc(Br)ccc1NC(=O)c1cnc(N2CCN(c3ccccn3)CC2)c2ccccc12,inhibition,[4],89% (active)
same,fluorescence ratio (Tl flux),[5],0.444
same,outcome,[7],inactive
same,inhibition,[6],94.7% (active)
same,inhibition,[8],124% (active)
Cc1nc2ccccc2cc1OCc1ccc(F)cc1,inhibition,[4],126% (active)
same,fluorescence ratio (Tl flux),[5],0.438
same,outcome,[7],inactive
same,inhibition,[6],99% (active)
same,inhibition,[8],88.5% (active)
CCOC(=O)N1CCN(C(=O)C2CCN(c3ncnc4c3sc3cccc(F)c34)CC2)CC1,inhibition,[4],109% (active)
same,fluorescence ratio (Tl flux),[5],0.427
same,outcome,[7],active
same,inhibition,[6],105% (active)
same,inhibition,[8],90% (active)
C=CCSc1nsc(NC(=O)Nc2cccc(C(C)=O)c2)n1,inhibition,[4],100% (active)
same,fluorescence ratio (Tl flux),[5],0.489
same,outcome,[7],inactive
same,inhibition,[6],74% (active)
same,inhibition,[8],60% (active)
CCc1noc(C)c1C(=O)Oc1ccc(N(C)S(=O)(=O)c2ccc(C)c(C)c2)cc1,inhibition,[4],108% (active)
same,fluorescence ratio (Tl flux),[5],0.408
same,outcome,[7],inactive
same,inhibition,[6],95.3% (active)
same,inhibition,[8],83.5% (active)
S=C(NCC1CCCO1)N1CCN(c2ccc(Cl)c(Cl)c2)CC1 (stereo unspecified),inhibition,[4],101% (active)
same,fluorescence ratio (Tl flux),[5],0.501
same,outcome,[7],active
same,inhibition,[6],76% (active)
same,outcome,[8],inactive
Cc1nc(N2CCN(c3ccccn3)CC2)c2c(C)c(C(=O)Nc3ccc(F)c(Cl)c3)sc2n1,inhibition,[4],160% (active)
same,fluorescence ratio (Tl flux),[5],0.345 (active)
same,inhibition,[6],124% (active)
c1ccc2c(c1)C(=NC1CCCCC1)NC2=NC1CCCCC1,inhibition,[4],48% (active)
same,fluorescence ratio (Tl flux),[5],0.526
same,outcome,[6],inactive
same,outcome,[8],inactive
CCNC(=O)c1ccc(OCC(=O)Nc2ccc(F)cc2)c(OC)c1,inhibition,[4],"0% [the number is a placeholder, only the call stands]"
same,fluorescence ratio (Tl flux),[5],0.446
same,outcome,[6],inactive
same,inhibition,[8],51% (active)
Cc1cc(C)cc(NC(=O)NC2CCCCCCC2)c1,inhibition,[4],146% (active)
same,fluorescence ratio (Tl flux),[5],0.465
same,outcome,[7],active
same,outcome,[6],inactive
same,inhibition,[8],164% (active)
COc1ccc(Cl)cc1NC(=O)C(C)N1CCc2ccccc21 (stereo unspecified),inhibition,[4],114% (active)
same,fluorescence ratio (Tl flux),[5],0.428
same,outcome,[7],inactive
same,inhibition,[6],91% (active)
same,inhibition,[8],132% (active)
FC(F)Oc1ccc(NC(=S)NCc2ccco2)cc1Cl,inhibition,[4],56.5% (active)
same,fluorescence ratio (Tl flux),[5],0.494
same,outcome,[6],inactive
same,inhibition,[8],38% (active)
O=C(CNCCC1=CCCCC1)Nc1ccccc1N1CCCCCC1,inhibition,[4],144% (active)
same,fluorescence ratio (Tl flux),[5],0.402
same,outcome,[7],inactive
same,inhibition,[6],114% (active)
same,inhibition,[8],175% (active)
Clc1cccc(-c2nc(NCC3CCCO3)c3ccccc3n2)c1 (stereo unspecified),inhibition,[4],116% (active)
same,fluorescence ratio (Tl flux),[5],0.394
same,outcome,[7],inactive
same,inhibition,[6],118% (active)
same,inhibition,[8],154% (active)
CCOC(=O)C1CCN(c2ncnc3c2oc2ccc(Br)cc23)CC1,inhibition,[4],150% (active)
same,fluorescence ratio (Tl flux),[5],0.39
same,outcome,[7],inactive
same,inhibition,[6],129% (active)
same,inhibition,[8],193% (active)
Cn1nccc1C(=O)NC1CCCc2c1cnn2-c1ccc(F)cc1F (stereo unspecified),inhibition,[4],90% (active)
same,fluorescence ratio (Tl flux),[5],0.47
same,outcome,[7],inactive
same,inhibition,[6],60.3% (active)
same,outcome,[8],inactive
C=CCOC(=O)C1=C(C)NC(SCC(=O)OCC)=C(C#N)C1c1ccc(C)cc1 (stereo unspecified),inhibition,[4],124% (active)
same,fluorescence ratio (Tl flux),[5],0.425
same,outcome,[7],active
same,inhibition,[6],115% (active)
same,inhibition,[8],160% (active)
CC(C)OCCCNc1ncnc2c1[nH]c1ccc(F)cc12,inhibition,[4],95.5% (active)
same,fluorescence ratio (Tl flux),[5],0.443
same,outcome,[7],active
same,outcome,[6],inactive
same,outcome,[8],inactive
COc1ccc(Nc2ncnc3sc(-c4ccccc4)cc23)c(OC)c1,inhibition,[4],82.5% (active)
same,fluorescence ratio (Tl flux),[5],0.403
same,inhibition,[6],112% (active)
same,inhibition,[8],146% (active)
Cc1ccc(S(=O)(=O)Nc2ccc3ncccc3c2)cc1,inhibition,[4],76.5% (active)
same,fluorescence ratio (Tl flux),[5],0.499
same,outcome,[6],inactive
same,outcome,[8],inactive
Cc1nc(N2CCN(c3ccccn3)CC2)c2c(C)c(C(=O)Nc3ccc(F)cc3)sc2n1,inhibition,[4],146% (active)
same,fluorescence ratio (Tl flux),[5],0.324 (active)
same,inhibition,[6],141% (active)
CCCC(=O)N1CCN(c2nnc(-c3ccc(C)cc3)c3ccccc23)CC1,inhibition,[4],"0% [the number is a placeholder, only the call stands]"
same,fluorescence ratio (Tl flux),[5],0.507
same,inhibition,[6],75% (active)
same,inhibition,[8],78% (active)
Cc1c(C(=O)OC(C)C)sc(NC(=O)c2cccnc2)c1C#N,inhibition,[4],74% (active)
same,fluorescence ratio (Tl flux),[5],0.489
same,inhibition,[6],78% (active)
same,inhibition,[8],48.5% (active)
